ERAP1 inh – blocks human ERAP1 aminopeptidase activity | 340,000 tested, 0.15% active | recombinant ERAP1, Leu-AMC fluorescence, 60 min | AID 652197 | Q9NZ08 | inhibition, % at 10.7 µM;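 active means mean replicate inhibition of at least 30%, or all replicates individually reaching that 30% level; inactive means mean below 30% and not every replicate reaching it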;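 further: 0% = neutral control wells and 100% = L-leucinethiol positive control wells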
FGF22 binding – shifts melting point of recombinant human FGF22; activity (Tm shift, normalised), % at 9.99 µM; recombinant FGF22 thermal shift, SYPRO orange fluorescence; percent of sucrose octasulfate shift, DMSO zero; 340,000 tested, 1.5% active; AID 651658; Q9HCT0;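 active means mean Tm shift, scaled 0 neutral to 100 positive control, at about 1.3% or above, every replicate too, limit read from the data; inconclusive means no clear call, values can overlap the other calls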
E-sel inducer – E-selectin induction on HUVECs | P16581 | HUVEC E-selectin immunofluorescence imaging; normalized: neutral wells 0, TNF-alpha wells 100 | activation, % at 7.58 µM | 260,000 tested, 0.37% active | AID 686992;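 active means mean E-selectin-positive cell signal at least 10% of the positive control, reached in at least 60% of replicates, without over 20% cell loss; inconclusive means no rule given, readout overlaps actives, possibly toxicity-flagged; inactive means the rest, including those meeting only one limit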
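System: HUVEC, human umbilical vein endothelial cells; quantity: 3,000 cells/well; buffer or medium: EGM-2 medium, gelatin-coated wells; dosing: single-point compound dose; detection: immunofluorescence imaging; evaluation: % PE-positive cells; benchmarks: TNF-alpha, DMSO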
DENV2 CPE – inhibitors of DENV2 cytopathic effect; AID 651640; 350,000 tested, 1.7% active; CPE inhibition, % at 9.99 µM; DENV2-infected cells, cytopathic effect rescue, plate reader; in the data active means CPE inhibition above about 20%, passing the limit was not always enough; inconclusive means no clear call, values can overlap the other calls; tested in BHK-21 cells;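 further: 0% = median of neutral control wells and 100% = median of positive control wells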
F508del corr – CFTR F508del correction in bronchial cells. CFBE cells, YFP halide quenching; stimulated with forskolin plus potentiator P3; % fluorescence drop versus neutral controls. activity (quench increase), % at 7.58 µM. 350,000 tested, 0.36% active. AID 720511;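 active means mean added fluorescence quench of at least 8% versus neutral control, with both replicates also reaching 8%; inconclusive means only one of the mean or replicate conditions met; inactive means mean below 8% and not both replicates reaching 8%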;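 further: cells transiently co-express mutant CFTR-F508del with the halide-sensitive YFP; corrector assay measuring rescue of mutant channel to the surface after 24 h compound exposure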
* = called active by the depositor; u = inconclusive; x = no result shown. Sampled rows, rich in hits. Any-hit rate of the full collection: about 3.7%.

SMILES	ERAP1 inh	FGF22 binding	E-sel inducer	DENV2 CPE	F508del corr
COCC#Cc1cnc2c(c1)C(=O)N([C@H](C)CO)C[C@@H](C)[C@H](CN(C)S(C)(=O)=O)O2	-1.4	0.0	-0.2	-0.1	1.6
CCNC(=O)/C=C/c1ccccc1[N+](=O)[O-]	2.1	-0.3	30.5*	-3.3	-2.8
O=c1cc(CSc2ccc(Cl)cc2)nc(-c2ccncc2)[nH]1	6.6	43.3*	x	-2.4	x
Cc1noc(C)c1S(=O)(=O)Nc1ccc2c(c1)CC(=O)N([C@@H](C)CO)C[C@H](C)[C@H](CN(C)S(=O)(=O)c1c(C)noc1C)O2	-2.0	-0.5	0.1	13.5	5.3
O=C(c1ccc(S(=O)(=O)Nc2ccc(F)cc2)cc1)N1CCN(c2ccccn2)CC1	1.1	42.9*	x	-8.3	-2.0
O=C(OCC1OC(n2ccc(=O)[nH]c2=O)C(Cl)C1O)c1ccccc1 (configuration not stated)	2.2	-0.2	0.2	17.5	-0.8
C[C@@H]1CN([C@@H](C)CO)C(=O)c2cc(NC(=O)c3ccncc3)ccc2O[C@@H](C)CCCCO[C@@H]1CN(C)C(=O)Nc1ccc(C(F)(F)F)cc1	-1.8	-0.7	0.3	54.7*	-0.7
Cc1ccccc1-n1c(=S)[nH]c2nc3c(cc2c1=O)CCCC3	0.2	42.9*	x	-5.1	-0.2
CN1C(=O)c2cc(NC(=O)Nc3ccccc3)ccc2OC[C@H]2O[C@@H](CC(=O)O)CC[C@@H]21	x	x	0.1	x	x
CN1C(=O)c2cc(NC(=O)Nc3ccccc3)ccc2OC[C@@H]2O[C@@H](CC(=O)O)CC[C@@H]21	x	0.0	0.0	56.6*	x
CCc1ccc(NC(=O)CSc2nc3[nH]ncc3c(=O)[nH]2)cc1	6.7	43.2*	x	-0.7	2.9
CCCC(=O)Nc1ccc2c(c1)OC[C@@H](C)N(Cc1ccccc1)C[C@H](C)[C@H](OC)CN(C)C2=O	3.1	0.1	-0.2	u	1.0
C#CCOCCOCCOCCNc1nc(OC)nc(N2CCN(C(=O)[C@H](CCC(=O)O)n3cc(C(N)CO)nn3)CC2)n1 (some centres not stated)	x	0.5	-0.1	23.1*	-1.8
C[C@H]1CN([C@@H](C)CO)C(=O)c2cc(NS(=O)(=O)c3cccs3)ccc2O[C@@H]1CN(C)S(=O)(=O)c1ccc(Cl)cc1	-1.8	0.2	-0.2	u	-0.7
O=C(Cc1ccncc1)N1CC[C@@H]2[C@H]1c1cc(-c3cccc(F)c3)ccc1N[C@@H]2CO	x	-0.2	-0.4	-12.8	2.7
C[C@H](CO)N1C[C@H](C)[C@H](CN(C)S(=O)(=O)c2cccs2)Oc2ccc(NS(=O)(=O)c3ccc(F)cc3)cc2CC1=O	0.7	-0.2	0.1	-11.7	1.9
COc1ccc(CN2C[C@@H](O)COC[C@H]3O[C@H](CC(=O)NCc4ccncn4)CC[C@@H]32)cc1	-1.5	-0.1	0.0	0.7	-1.1
[O-]/C(=C(\C(=S)NCc1ccccc1)[n+]1ccccc1)c1ccc(Cl)s1	5.5	43.0*	x	-3.6	4.1
CCS(=O)(=O)Nc1cccc(C2=NN(C(C)=O)C(c3cccs3)C2)c1 (configuration not stated)	-2.0	43.0*	x	0.0	0.3
COc1ccc2c3c([nH]c2c1)[C@@H](CO)N(C(=O)Nc1cccc(F)c1)CC31CCN(CC2CC2)CC1	-1.7	-0.2	-0.6	-9.4	1.6
CCN(c1ccccc1)S(=O)(=O)c1ccc(C(=O)N2CCN(c3ccccc3F)CC2)cc1	-2.1	-0.1	x	52.7*	-0.7
Cc1noc(C)c1S(=O)(=O)N(C)C[C@H]1Oc2ccc(NC(=O)Nc3ccc(F)cc3)cc2CC(=O)N([C@@H](C)CO)C[C@H]1C	7.8	-0.4	-3.1	5.7	3.2
COc1ccc2c3c([nH]c2c1)[C@H](CO)N(C(=O)Nc1cccc(F)c1)CC31CN(CC2CC2)C1	2.3	0.0	0.1	24.8*	-1.6
CC(C)CC#Cc1ccc2c(c1)O[C@@H](CN(C)Cc1cncnc1)[C@H](C)CN([C@@H](C)CO)S2(=O)=O	0.6	-0.7	0.1	23.9*	-0.3
Cc1noc(C)c1NC(=O)N(C)C[C@H]1Oc2ccc(NS(=O)(=O)c3ccc(Cl)cc3)cc2CC(=O)N([C@@H](C)CO)C[C@H]1C	1.1	0.0	1.0	-4.0	-1.5
SMILES	ERAP1 inh	FGF22 binding	E-sel inducer	DENV2 CPE	F508del corr
CCCC(=O)Nc1ccc2c(c1)C(=O)N(C)C[C@H](OC)[C@H](C)CN(CCC(F)(F)F)[C@@H](C)CO2	-0.8	-0.1	0.1	22.5*	-0.5
COc1ccc(NC(=O)N2CC[C@@H]3[C@@H](CO)N(C)c4ccc(-c5ccccc5F)cc4[C@@H]32)cc1	-1.3	0.3	-0.1	14.8	-0.5
O=C(N[C@@H]1CC[C@H](CCNS(=O)(=O)Cc2ccccc2)O[C@@H]1CO)c1ccc2c(c1)OCO2	0.8	-0.1	0.1	21.7*	-1.4
CN(C)CC(=O)N1[C@H](C#N)[C@H](c2ccc(C#CC3CCCC3)cc2)[C@@H]1CO	3.3	0.0	-0.3	31.0*	0.4
Cc1cc(NC(=S)NC(=O)CC(C)C)ccc1Br	-0.9	35.2*	x	8.3	0.1
COc1cc([N+](=O)[O-])ccc1NC(=O)/C=C\C(=O)O	-0.3	0.1	x	0.4	-1.2
Cc1cc(C)c2sc(NC(=O)c3ccc(N4C(=O)CCC4=O)cc3)nc2c1	x	-0.1	-0.2	u	2.6
CCCCCCc1c(O)nc(SCCN2CCOCC2)[nH]c1=O	4.7	44.2*	x	0.5	-1.8
COc1ccc(NC(=O)N(C)C[C@H]2OCCCC[C@H](C)Oc3ccc(NS(=O)(=O)c4cn(C)cn4)cc3C(=O)N([C@@H](C)CO)C[C@@H]2C)cc1	0.6	-0.2	0.0	-1.3	-4.4
O=C(Nc1ccsc1C(=O)O)c1cccc(Oc2ccccc2)c1	-0.5	0.0	-0.3	-0.9	-2.5
CCN(C(=O)c1cc2c(=O)n3ccccc3nc2n1C)C1CCCCC1	20.2	-0.1	x	-2.5	5.6
CN1CCCCC(NC(=O)CCCl)C1=O (configuration not stated)	-0.6	0.0	1.8	1.9	-2.8
Nc1[nH]c(C(=O)c2ccc(Br)cc2)c(-c2ccc(F)cc2)c1C(=O)NCCc1c[nH]c2ccccc12	-0.7	0.1	0.5	26.5*	0.8
COc1cccc(-c2ccc([C@@H]3[C@@H](CO)N(C(C)=O)C34CN(C(C)=O)C4)cc2)c1	-0.5	-0.1	-0.1	-8.9	-2.0
O=C(C[C@H]1C(=O)N(Cc2cccnc2)C[C@@H]1Cc1ccccc1)Nc1ccc(Br)cc1	x	-0.8	7.8	-2.6	0.9
O=C(Cc1cccnc1)N[C@H]1CC[C@@H](CCn2cc(Cc3ccccc3)nn2)O[C@H]1CO	0.7	-0.1	-0.5	88.5*	1.8
COc1cccc(CN2[C@@H]3CN(C(=O)c4ccncc4)c4ccccc4[C@@H]3[C@@H]2CO)c1	-3.9	-1.1	-0.1	20.8*	-2.3
CCCNC(=O)N1CC2(CN(C(=O)c3cccnc3)C2)c2c([nH]c3cc(OC)ccc23)[C@@H]1CO	x	-0.1	0.0	-18.0	1.9

High-throughput results (PubChem BioAssay)
